Experimental data reported in ChEMBL document CHEMBL1124600, “Synthesis and biological properties of purine and pyrimidine 5'-deoxy-5'-(dihydroxyphosphinyl)-beta-D-ribofuranosyl analogues of AMP, GMP, IMP, and CMP” (J Med Chem, 1989).
The source made the active and inactive calls. No cut-off for these calls is given here.

What was measured:
unidentified adenovirus [1] = experiment: Antiviral activity at <=320 uM determined in a culture of Adenovirus type 2; IA = inactive; assay type: functional, organism-based
CCRF-CEM = experiment: Antitumor activity at <=100 uM determined in a 3-5 days culture of CCRF-CEM(human T cell leukemia); NA = no activity was shown; assay type: functional, cell-based
In short: (§1)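 Wells seeded at (5–10) × 10³ cells with compound at 0.1–100 μM, triplicate wells, 37 °C. L1210 and WI-L2 ran 3 days, CCRF-CEM 4 days, Lovo/L 5 days. MTT was then added for 2 h and formazan dissolved in 2-propanol/0.04 M HCl before absorbance reading. ID50 is the concentration giving 50% of control growth.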

Human alphaherpesvirus 2 [2] = experiment: Antiviral activity at <=320 uM determined in a culture of Herpes simplex virus type 2; IA = inactive; assay type: functional, organism-based
Influenza A virus [3] = experiment: Antiviral activity at <=320 uM determined in a culture of Influenza A; IA = inactive; assay type: functional, organism-based; settings: unidentified influenza virus
L1210 = experiment: Antitumor activity at <=100 uM determined in a 3-5 days culture of L1210 murine leukemia; NA = no activity was shown; assay type: functional, cell-based; settings: Mus musculus; in short: as §1
LoVo = experiment: Antitumor activity at <=100 uM determined in a 3-5 days culture of LOVO/L (human colon carcinoma); NA = no activity was shown; assay type: functional, cell-based; in short: as §1
Enterovirus [4] = experiment: Antiviral activity at <=320 uM determined in a culture of Rhinovirus type 1-A; IA = inactive; assay type: functional, organism-based
WIL2 [5] = experiment: Antitumor activity at <=100 uM determined in a 3-5 days culture of WI-L2 (human B-ltmphoblast); NA = no activity was shown; assay type: functional, cell-based; in short: as §1
Visna-maedi virus [6] = experiment: Antiviral activity at <=320 uM determined in a culture of Visna virus; IA = inactive; assay type: functional, organism-based
[7] = Percent of phosphorylated forms of compound at 4 hr after phosphorylation by nucleoside monophosphate kinase; settings: Bos taurus
WIL2 [8] = experiment: Antitumor activity at <=100 uM determined in a 3-5 days culture of WI-L2 […]; NA = no activity was shown; assay type: functional, cell-based; in short: as §1
unidentified adenovirus [9] = experiment: Antiviral activity at 100 uM determined in a culture of Adenovirus type 2; IA = inactive; assay type: functional, organism-based
Human alphaherpesvirus 2 [10] = experiment: Antiviral activity at 1-3 uM determined in a culture of Herpes simplex virus type 2; IA = inactive; assay type: functional, organism-based
Influenza A virus [11] = experiment: Antiviral activity at 10-30 uM determined in a culture of Influenza A; IA = inactive; assay type: functional, organism-based; settings: unidentified influenza virus
Human respirovirus 3 = experiment: Antiviral activity at 10-30 uM determined in a culture of Parainfluenza virus type 3; IA = inactive; assay type: functional, organism-based
Enterovirus [12] = experiment: Antiviral activity at 100 uM determined in a culture of Rhinovirus type 1-A; IA = inactive; assay type: functional, organism-based
Visna-maedi virus [13] = experiment: Antiviral activity at 1-3 uM determined in a culture of Visna virus; IA = inactive; assay type: functional, organism-based

Row | SMILES | Activity (unidentified adenovirus [1]) | Activity (CCRF-CEM) | Activity (Human alphaherpesvirus 2 [2]) | Activity (Influenza A virus [3]) | Activity (L1210) | Activity (LoVo) | Activity (Enterovirus [4]) | Activity (WIL2 [5]) | Activity (Visna-maedi virus [6]) | % nucleotide present [7] | Activity (WIL2 [8]) | Activity (unidentified adenovirus [9]) | Activity (Human alphaherpesvirus 2 [10]) | Activity (Influenza A virus [11]) | Activity (Human respirovirus 3) | Activity (Enterovirus [12]) | Activity (Visna-maedi virus [13])
1 | Nc1ccn(C2O[C@H](CP(=O)(O)O)[C@@H](O)[C@H]2O)c(=O)n1 (stereo partly drawn) | inactive | inactive | inactive | inactive | inactive | inactive | inactive | inactive | inactive | 87% | – | – | – | – | – | – | –
2 | O=P(O)(O)C[C@H]1OC(n2cnc3c(O)ncnc32)[C@H](O)[C@@H]1O (stereo partly drawn) | inactive | inactive | inactive | inactive | inactive | inactive | inactive | – | inactive | – | inactive | – | – | – | – | – | –
3 | Nc1nc(O)c2ncn(C3O[C@H](CP(=O)(O)O)[C@@H](O)[C@H]3O)c2n1 (stereo partly drawn) | inactive | inactive | inactive | inactive | inactive | inactive | inactive | inactive | inactive | – | – | – | – | – | – | – | –
4 | O=c1ccn(C2O[C@H](CP(=O)(O)O)[C@@H](O)[C@H]2O)c(=O)[nH]1 (stereo partly drawn) | inactive | inactive | inactive | inactive | inactive | inactive | inactive | inactive | inactive | – | – | – | – | – | – | – | –
5 | NC(=O)c1ncn([C@@H]2O[C@H](CO)[C@@H](O)[C@H]2O)n1 | – | – | – | – | – | – | – | – | – | – | – | inactive | inactive | inactive | inactive | inactive | inactive
